From ChEMBL document CHEMBL1125279, “Neurochemistry of aging. 2. Design, synthesis, and biological evaluation of halomethyl analogues of choline with high affinity choline transport inhibitory activity” (J Med Chem, 1991) come the findings set out here.

By IC50 is commonly meant the concentration that inhibits the measured activity by half.

Holding throughout (assay type): functional
The species entered for experiment [1] is Rattus norvegicus. Put plainly: Concentration required to inhibit 50% of the transport of [3H]choline into synaptosomes, using rat hippocampal synaptosomes. The conditions noted are these: Hippocampus. Put shortly:
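Rat hippocampus dissected on ice, homogenized in 0.32 M sucrose; P2 pellet (12000g, 20 min) resuspended in sucrose. Synaptosomes incubated with [3H]choline and increasing inhibitor concentrations, 8 min at 30 °C; filtered, washed three times, lysed in water, tritium counted. High-affinity uptake = standard-medium minus sodium-free accumulation, per mg protein (Lowry); IC50 from percent inhibition.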

Experiment [2] is filed under the species Cavia porcellus. Put plainly: Relative potency with respect to choline in isolated guinea pig ileum preparations.
For experiment [3], the species on record is Cavia porcellus. Put plainly: Relative potency with respect to acetylcholine in isolated guinea pig ileum preparations. A digest of the protocol:
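Guinea pig ileum segment in Tyrode's solution (NaCl 137 mM, KCl 2.68 mM, MgCl2 1.05 mM, CaCl2 1.80 mM, NaH2PO4 0.42 mM, NaHCO3 11.90 mM, glucose 5.55 mM), contents flushed. Contractions to 3–7 concentrations recorded by polygraph and compared against concentration responses to acetylcholine and choline.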

The structures appear in SMILES notation.

Take `CC(O)C[N+](C)(C)CBr.[Br-]` (stereo unspecified): in experiment [1], the IC50 worked out at 56 µM. This compound gave a Relative potency in experiment [2] of 0.04. In the same order, the values of `CC1C[N+](C)(C)CO1.[Br-]` (stereo unspecified) are 200 µM and 2. For `C[N+]1(C)CCOC1.[Br-]`, in that order: 78 µM and 4.25. Turning to `CC(=O)OCC[N+](C)(C)CI.[I-]`, the Relative potency in experiment [3] stood at 0.11. The same measure, in the same setting: the figure for `CC(=O)OCC[N+](C)(C)CBr.[Br-]` is 0.05. The compound `C[N+](C)(CBr)CCO.[Br-]` returned an IC50 in experiment [1] of 0.87 µM. Further, in experiment [2], the Relative potency came to 0.14. In the case of `C[N+](C)(CCl)CCO.[I-]`, the midpoint of inhibition in experiment [1], the IC50, lay at 0.92 µM. In experiment [2], this compound yielded a Relative potency of 0.13. For `CC(O)C[N+](C)(C)CCl.[I-]` (stereo unspecified), in that order: 130 µM and 0.05.

With `CC(=O)OC(C)C[N+](C)(C)CI.[I-]` (stereo unspecified), the Relative potency in experiment [3] is recorded as 0.02.

On to `C[N+](C)(CI)CCO.[I-]`, for which the half-maximal inhibitory concentration (IC50) in experiment [1] stood at 0.49 µM. Besides, in experiment [2], the Relative potency is 0.33. In the same order, the values of `CC(O)C[N+](C)(C)CI.[I-]` (stereo unspecified) are 50 µM and 0.1.

Take `CC(=O)OCC[N+](C)(C)CCl.[I-]`: the Relative potency in experiment [3] is listed as 0.09. On the same count and under the same terms, with `CC(=O)OCC[N+](C)(C)C.[I-]` [ACETYLCHOLINE IODIDE] the figure was 1.
